Source: ChEMBL document CHEMBL2086260, “Cytotoxic prenylated acetophenone dimers from Acronychia pedunculata” (J Nat Prod, 2012)
pIC50: −log10 of the molar value.

Legend:
[1] = tested on: A2058; experiment: Cytotoxicity against human A2058 cells after 48 hrs by […]; assay type: functional, cell-based; conditions: for pIC50: A2058, 48 h
Outline: (§1)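 Cells from ATCC, grown in RPMI 1640 with 10% heat-inactivated FBS and 1% penicillin/streptomycin. Seeded at 5000 cells/well and incubated overnight, then exposed to graded compound concentrations or DMSO vehicle for 48 h. Viability was read by MTS reagent absorbance at 490 nm and normalized to vehicle. Each experiment was run in triplicate or quadruplicate; values are means ± SD.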

[2] = tested on: DU-145; experiment: Cytotoxicity against human DU145 cells after 48 hrs by […]; assay type: functional, cell-based; conditions: for pIC50: DU-145, 48 h; outline: as §1
[3] = tested on: NHDF; experiment: Cytotoxicity against human NHDF cells after 48 hrs by […]; assay type: cell-based; conditions: for pIC50: Homo sapiens, NHDF; for inhibition (INH): human, nhdf
Outline: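 Normal human dermal fibroblasts were grown in DMEM with 10% FBS. Seeded at 5000 cells/well and incubated overnight, then exposed to compounds or DMSO vehicle for 48 h. Viability was read by MTS absorbance at 490 nm and normalized to vehicle. Each experiment was run in triplicate or quadruplicate.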

| Compound | inhibition [1] | pIC50 [1] | inhibition [2] | pIC50 [2] | pIC50 [3] | inhibition (INH) [3] |
| --- | --- | --- | --- | --- | --- | --- |
| C=C(C)C(O)Cc1c(O)c(C(C)=O)c(O)c(C(CC(C)C)c2c(O)c(CC=C(C)C)c(OC)c(C(C)=O)c2O)c1O (stereo not given) [ACROVESTENOL] | Dose-dependent effect | 5.55 | Dose-dependent effect | 5.57 | < 5.30 | Dose-dependent effect |
| COc1c(CC=C(C)C)c(O)c([C@H](CC(C)C)c2c(O)c(CC=C(C)C)c(O)c(C(C)=O)c2O)c(O)c1C(C)=O [ACROVESTONE] | Dose-dependent effect | 6.42 | Dose-dependent effect | 6.03 | < 5.30 | Dose-dependent effect |
| CNC(=O)c1cc(Oc2ccc(NC(=O)Nc3ccc(Cl)c(C(F)(F)F)c3)cc2)ccn1 [SORAFENIB] |  | 5.42 |  | 5.29 |  |  |
| COc1c(CC=C(C)C)c(O)c(C(CC(C)C)c2c(O)c(C(C)=O)c(O)c3c2OC(C(C)(C)O)C3)c(O)c1C(C)=O (stereo not given) [ACROFOLIONE A] | Dose-dependent effect | 5.38 | Dose-dependent effect | < 5.30 | < 5.30 | Dose-dependent effect |
